Measurements as given in ChEMBL document CHEMBL4840310, “Discovery of novel 2,3,5-trisubstituted pyridine analogs as potent inhibitors of IL-1β via modulation of the p38 MAPK signaling pathway” (Eur J Med Chem, 2021).
pIC50: −log10 of the molar value. Activity calls are given as the source filed them. No cut-off for these calls is given here.

Columns and labels:
[1] = Inhibition of LPS stimulated IL-1beta in human mococyte-derived macrophages cells preincubated for 2 hrs followed by LPS stimulation and measured after 6 hrs by ELISA; type: functional; conditions: Macrophage
Procedure, shortened: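 Human monocyte-derived macrophages stimulated with LPS; IL-1β secretion measured over 10 concentrations per compound, N = 2, to compute individual IC50 values; dexamethasone run in parallel as reference. Z-score reported.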

Macrophage [2] = assay: Inhibition of LPS stimulated IL-4 in human mococyte-derived macrophages cells at 1 uM preincubated for 2 hrs followed by LPS stimulation and measured after 6 hrs by ELISA; type: functional; conditions: time 8.0 hrs
Mus musculus [3] = assay: Anti-inflammatory activity in Balb/c mouse assessed as inhibition of stimulated IL-1beta secretion in plasma at 10 mg/kg, po after 4 hrs by ELISA; type: functional, organism-based
Procedure, shortened: (§1)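 Male BALB/c mice dosed orally with 10 or 20 mg/kg compound (DMSO stock, then 5% TPGS in PBS), vehicle controls. LPS O111:B4 0.33 mg/kg i.p. in saline given 2 h after treatment. Blood drawn retro-orbitally into heparin tubes 4 h post-LPS; plasma IL-1β by ELISA read at 450 nm.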

[4] = biological target: T1, Mitogen-activated protein kinase 14 (Homo sapiens, UniProt Q16539); assay: Binding affinity to p38 alpha MAPK (unknown origin) assessed as dissociation rate constant by surface plasmon resonance imaging
[5] = Half life in Wistar rat 65 mg/kg, po administered as single dose; type: ADME, organism-based; conditions: in vivo
Procedure, shortened: (§2)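 Female Wistar rats, 8 weeks old, given a single oral 65 mg/kg dose in PEG400/Kolliphor HS 15 (70/30 v/v); plasma drug levels sampled over time (N = 9). Tmax taken from the curve; two-compartment fit with first-order terminal elimination gave distribution and elimination half-lives.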

Macrophage [6] = assay: Inhibition of LPS stimulated IL-8 in human mococyte-derived macrophages cells at 1 uM preincubated for 2 hrs followed by LPS stimulation and measured after 6 hrs by ELISA; type: functional; conditions: time 8.0 hrs
[7] = Tmax in Wistar rat at 65 mg/kg, po administered as single dose; type: ADME, organism-based; conditions: in vivo; procedure, shortened: as §2
Macrophage [8] = assay: Inhibition of LPS stimulated IL-2 in human mococyte-derived macrophages cells at 1 uM preincubated for 2 hrs followed by LPS stimulation and measured after 6 hrs by ELISA; type: functional; conditions: time 8.0 hrs
Mus musculus [9] = assay: Anti-inflammatory activity in po dosed Balb/c mouse assessed as inhibition of stimulated IL-1beta secretion in lung after 4 hrs by ELISA; type: functional, organism-based; conditions: dose 10-20 mg/kg
Macrophage [10] = assay: Inhibition of LPS stimulated IL-6 in human mococyte-derived macrophages cells at 1 uM preincubated for 2 hrs followed by LPS stimulation and measured after 6 hrs by ELISA; type: functional; conditions: time 8.0 hrs
[11] = biological target: T1, Mitogen-activated protein kinase 14; assay: Binding affinity to p38 alpha MAPK (unknown origin) assessed as association constant by surface plasmon resonance imaging
Macrophage [12] = assay: Inhibition of LPS stimulated GM-CSF in human mococyte-derived macrophages cells at 1 uM preincubated for 2 hrs followed by LPS stimulation and measured after 6 hrs by ELISA; type: functional; conditions: time 8.0 hrs
Mus musculus [13] = assay: Anti-inflammatory activity in po dosed Balb/c mouse assessed as inhibition of stimulated IL-1beta secretion in brain after 4 hrs by ELISA; type: functional, organism-based; conditions: dose 10-20 mg/kg
[14] = Elimination half life in Wistar rat 65 mg/kg, po administered as single dose; type: ADME, organism-based; conditions: in vivo, read-out: beta t1/2 (converted); procedure, shortened: as §2
Mus musculus [15] = assay: Anti-inflammatory activity in Balb/c mouse assessed as inhibition of stimulated IL-1beta secretion in plasma at 20 mg/kg, po after 4 hrs by ELISA; type: functional, organism-based; procedure, shortened: as §1
Mus musculus [16] = assay: Anti-inflammatory activity in po dosed Balb/c mouse assessed as inhibition of stimulated IL-1beta secretion in liver after 4 hrs by ELISA; type: functional, organism-based; conditions: dose 10-20 mg/kg

T1 sequence (Q16539 whole entry): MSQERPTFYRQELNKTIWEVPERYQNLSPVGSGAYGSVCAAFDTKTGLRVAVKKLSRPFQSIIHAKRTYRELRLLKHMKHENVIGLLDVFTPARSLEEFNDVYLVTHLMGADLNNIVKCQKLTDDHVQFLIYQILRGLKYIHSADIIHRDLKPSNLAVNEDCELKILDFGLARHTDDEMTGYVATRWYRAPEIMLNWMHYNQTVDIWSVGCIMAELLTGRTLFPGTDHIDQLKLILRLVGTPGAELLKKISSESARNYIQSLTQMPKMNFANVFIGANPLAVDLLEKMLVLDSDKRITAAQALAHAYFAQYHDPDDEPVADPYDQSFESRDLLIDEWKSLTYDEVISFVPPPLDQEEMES

pIC50 [1]	Structure (SMILES)	other results
< 5.00	CCCOc1ccc(Nc2cc(S(=O)(=O)N(C)C)cnc2N2CCC(Oc3ccc(Cl)cc3)CC2)cc1	–
< 5.00	CCOc1ccc(Oc2cc(S(=O)(=O)N(C)C)cnc2N2CCN(Cc3ccc(Cl)cc3)CC2)cc1	–
6.47	CCOc1ccc(Oc2cc(S(=O)(=O)N(C)C)cnc2N2CCC(Oc3ccc(C(N)=O)nc3)CC2)cc1	–
7.89	CN(C)S(=O)(=O)c1cnc(N2CCC(Oc3ccc(Cl)cc3)CC2)c(Nc2ccc3oc(CO)cc3c2)c1	–
< 5.00	CCC(=O)c1ccc(-c2cc(S(=O)(=O)N(C)C)cnc2N2CCC(Oc3ccc(Cl)cc3)CC2)cc1	–
< 5.00	CCC(=O)c1ccc(Nc2cc(S(=O)(=O)N(C)C)cnc2N2CCC(Oc3ccc(Cl)cc3)CC2)cc1	–
< 5.00	CCOc1ccc(Nc2cc(S(=O)(=O)N(C)C)cnc2N2CCC(Oc3ccc(Cl)cc3)CC2)cc1	–

Second part, the compound before the results:

Structure (SMILES)	pIC50 [1]	other results
CCOc1ccc(Oc2cc(S(=O)(=O)N(C)C)cnc2N2CCC(Oc3ccc(Cl)nc3)CC2)cc1	5.40	–
CCOc1ccc(Oc2cc(S(=O)(=O)N(C)C)cnc2N2CCC(Oc3ccc(Cl)nn3)CC2)cc1	5.96	–
CCOc1ccc(Oc2cc(S(=O)(=O)N(C)C)cnc2N2CCN(Cc3ccc(Cl)nc3)CC2)cc1	< 5.00	–
CN(C)S(=O)(=O)c1cnc(N2CCC(Oc3ccc(Cl)cc3)CC2)c(-c2ccc3c(c2)CCO3)c1	7.57	–
CN(C)S(=O)(=O)c1cnc(N2CCC(Oc3ccc(Cl)cc3)CC2)c(Oc2ccc(OCCO)cc2)c1	< 5.00	–
CN(C)S(=O)(=O)c1cnc(N2CCC(Oc3ccc(Cl)cc3)CC2)c(Oc2ccc3c(c2)CCO3)c1	7.55	–
CN(C)S(=O)(=O)c1cnc(N2CCC(Oc3ccc(Cl)cc3)CC2)c(Nc2ccc3c(c2)CCO3)c1	7.54	–
CCOc1ccc(Oc2cc(S(=O)(=O)N(C)C)cnc2N2CCC(Oc3ccc(Cl)cc3)CC2)cc1	7.55	inhibition (Macrophage [2]): Active; Activity (Mus musculus [3]): Active; koff [4]: 2.48 10^-4/s; half-life [5]: 2.1 h; inhibition (Macrophage [6]): Active; Tmax [7]: 1 h; inhibition (Macrophage [8]): Active; Activity (Mus musculus [9]): Dose-Dependent Effect; inhibition (Macrophage [10]): Active; Ka [11]: 2.08 10^4/M/s; inhibition (Macrophage [12]): Active; Activity (Mus musculus [13]): Dose-Dependent Effect; half-life [14]: 9 h; Activity (Mus musculus [15]): Active; Activity (Mus musculus [16]): Dose-Dependent Effect
CN(C)S(=O)(=O)c1cnc(N2CCC(Oc3ccc(Cl)cc3)CC2)c(Nc2ccc3c(c2)OCO3)c1	6.92	–
